# In paper PMC5760440 (Journal of immunology (Baltimore, Md. : 1950), 2017):
# Ends that are not written are not given here.
# How the values were obtained:
# LNCs = assay: Cytokine secretion by restimulated LNCs, cytokine bead array; assay type: cell-based, mouse; details: supernatants of LNCs from mice immunized with the named peptide (Fig. S2c)
# A/J mice = assay: Induction of myocarditis by immunization with SERCA2a peptides, histology; assay type: in vivo, mouse; details: individual peptide/CFA + PT; for Total inflammatory foci (Mean ± SEM): day 21, H&E heart sections; for Severity of lesions, Atria, Number of animals affected (%), Mild / Severity of lesions, Ventricle, Number of animals affected (%), Mild / Severity of lesions, Atria, Number of animals affected (%), Normal / Severity of lesions, Ventricle, Number of animals affected (%), Normal / Severity of lesions, Atria, Number of animals affected (%), Severe / Severity of lesions, Ventricle, Number of animals affected (%), Severe: day 21, H&E; for Severity of lesions, Atria, Number of animals affected (%), Mild / Severity of lesions, Ventricle, Number of animals affected (%), Mild: mild = 1–5 foci; for Severity of lesions, Atria, Number of animals affected (%), Normal / Severity of lesions, Ventricle, Number of animals affected (%), Normal: normal = 0 foci; for Severity of lesions, Atria, Number of animals affected (%), Severe / Severity of lesions, Ventricle, Number of animals affected (%), Severe: severe = 26 foci and above
# In short: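 Mice got peptide/CFA emulsion (M. tuberculosis H37RA extract 5 mg/ml), 50–100 μg individual peptide, s.c. at inguinal and sternum sites on days 0 and 7. Pertussis toxin 100 ng/mouse i.p. on days 0 and 2. Controls: untreated, CFA+PT. Organs harvested day 21, formalin-fixed, 5 μm H&E sections ~150 μm apart. Blinded foci counts scored 0 / 1–5 / 6–25 / ≥26.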
Substance,Cytokine pattern of peptides inducing mild disease (LNCs),Total inflammatory foci (Mean ± SEM) (A/J mice; SEM),"Severity of lesions, Atria, Number of animals affected (%), Mild (A/J mice)","Severity of lesions, Ventricle, Number of animals affected (%), Mild (A/J mice)","Severity of lesions, Atria, Number of animals affected (%), Normal (A/J mice)","Severity of lesions, Ventricle, Number of animals affected (%), Normal (A/J mice)","Severity of lesions, Atria, Number of animals affected (%), Severe (A/J mice)","Severity of lesions, Ventricle, Number of animals affected (%), Severe (A/J mice)",Total inflammatory foci (Mean ± SEM) (A/J mice)
"SERCA2a 31-50: N-terminally acetylated 20-mer peptide of SERCA2a, residues 31-50 (Ac-KLKERWGSNELPAEEGKTLL; UniProt P16615 31-50, looked up, fragment)",produced mainly IFN-γ,8.00 ± 0.00,0 (0) %,0 (0) %,5,4,0 (0) %,0 (0) %,–
"SERCA2a 161-180: N-terminally acetylated 20-mer peptide of SERCA2a, residues 161-180 (Ac-ADIRLTSIKSTTLRVDQSIL; UniProt P16615 161-180, looked up, fragment)",underproduction of both IFN-γ and IL-17A,2.50 ± 0.64,–,3 (30) %,6,7,0 (0) %,0 (0) %,–
"SERCA2a 171-190: N-terminally acetylated 20-mer peptide of SERCA2a, residues 171-190 (Ac-TTLRVDQSILTGESVSVIKH; UniProt P16615 171-190, looked up, fragment)",–,2.00 ± 0.00,1 (20) %,1 (20) %,4,4,0 (0) %,0 (0) %,–
"SERCA2a 311-330: N-terminally acetylated 20-mer peptide of SERCA2a, residues 311-330 (Ac-LPAVITTCLALGTRRMAKKN; UniProt P16615 311-330, looked up, fragment)",–,–,0 (0) %,0 (0) %,5,5,0 (0) %,0 (0) %,0
"SERCA2a 471-490: N-terminally acetylated 20-mer peptide of SERCA2a, residues 471-490 (Ac-CNSVIKQLMKKEFTLEFSRD; UniProt P16615 471-490, looked up, fragment)",–,–,0 (0) %,0 (0) %,5,5,0 (0) %,0 (0) %,0
"SERCA2a 481-500: N-terminally acetylated 20-mer peptide of SERCA2a, residues 481-500 (Ac-KEFTLEFSRDRKSMSVYCTP; UniProt P16615 481-500, looked up, fragment)",–,–,0 (0) %,0 (0) %,5,5,0 (0) %,0 (0) %,0
"SERCA2a 591-610: N-terminally acetylated 20-mer peptide of SERCA2a, residues 591-610 (Ac-TFVGCVGMLDPPRIEVASSV; UniProt P16615 591-610, looked up, fragment)",–,–,0 (0) %,0 (0) %,5,5,0 (0) %,0 (0) %,0
"SERCA2a 601-620: N-terminally acetylated 20-mer peptide of SERCA2a, residues 601-620 (Ac-PPRIEVASSVKLCRQAGIRV; UniProt P16615 601-620, looked up, fragment)",–,–,0 (0) %,0 (0) %,5,5,0 (0) %,0 (0) %,0
"SERCA2a 821-840: N-terminally acetylated 20-mer peptide of SERCA2a, residues 821-840 (Ac-RNPKEPLISGWLFFRYLAIG; UniProt P16615 821-840, looked up, fragment)",–,–,0 (0) %,0 (0) %,5,5,0 (0) %,0 (0) %,0
"SERCA2a 951-970: N-terminally acetylated 20-mer peptide of SERCA2a, residues 951-970 (Ac-PLPLIFQITPLNVTQWLMVL; UniProt P16615 951-970, looked up, fragment)",–,40.00 ± 39.00,1 (10) %,0 (0) %,8,9,1 (10) %,1 (10) %,–
